Columns and labels:
[1] = tested on: Rattus norvegicus; experiment: Radioactivity was determined in lung tissues of female fischer 344 rats by intravenous administration after 5 minutes; format: ADME, organism-based; conditions: in vivo
Procedure, shortened: (§1)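 Female Fischer 344 rats, 10–12 weeks, 170–200 g, fed ad libitum. The 82Br-labeled fatty acid was taken up in 0.5 mL absolute ethanol and added dropwise to stirred 6% bovine serum albumin at ~40 °C (final ethanol 10%), then 0.22-μm filtered. Dosing was a lateral tail vein injection under ether anesthesia. Rats were killed by cervical fracture at the stated time and blood was taken by cardiac puncture.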

[2] = tested on: Rattus norvegicus; experiment: Radioactivity was determined in liver tissues of female fischer 344 rats by intravenous administration after 1 hour; format: ADME, organism-based; conditions: in vivo; procedure, shortened: as §1
[3] = tested on: Rattus norvegicus; experiment: Radioactivity was determined in kidneys of female fischer 344 rats by intravenous administration after 5 minutes; format: ADME, organism-based, Kidney; conditions: in vivo; procedure, shortened: as §1
[4] = tested on: Rattus norvegicus; experiment: Radioactivity was determined in thyroid of female fischer 344 rats by intravenous administration after 5 minutes; format: ADME, organism-based, Thyroid gland; conditions: in vivo; procedure, shortened: as §1
[5] = tested on: Rattus norvegicus; experiment: Radioactivity was determined in lung tissues of female fischer 344 rats by intravenous administration after 1 hour; format: ADME, organism-based; conditions: in vivo; procedure, shortened: as §1
[6] = tested on: Rattus norvegicus; experiment: Radioactivity was determined in heart tissues of female fischer 344 rats by intravenous administration after 1 hour; format: ADME, organism-based; conditions: in vivo; procedure, shortened: as §1
[7] = tested on: Rattus norvegicus; experiment: Radioactivity was determined in liver tissues of female fischer 344 rats by intravenous administration after 2 hours; format: ADME, organism-based; conditions: in vivo; procedure, shortened: as §1
[8] = tested on: Rattus norvegicus; experiment: Radioactivity was determined in blood tissues of female fischer 344 rats by intravenous administration after 2 hours; format: ADME, organism-based; conditions: in vivo; procedure, shortened: as §1
[9] = tested on: Rattus norvegicus; experiment: Radioactivity was determined in kidneys of female fischer 344 rats by intravenous administration after 30 minutes; format: ADME, organism-based, Kidney; conditions: in vivo, 0.5 h; procedure, shortened: as §1
[10] = tested on: Rattus norvegicus; experiment: Radioactivity was determined in liver tissues of female fischer 344 rats by intravenous administration after 5 minutes; format: ADME, organism-based; conditions: in vivo; procedure, shortened: as §1
[11] = tested on: Rattus norvegicus; experiment: Radioactivity was determined in thyroid of female fischer 344 rats by intravenous administration after 2 hours; format: ADME, organism-based, Thyroid gland; conditions: in vivo; procedure, shortened: as §1
[12] = tested on: Rattus norvegicus; experiment: Radioactivity was determined in lung tissues of female fischer 344 rats by intravenous administration after 30 minutes; format: ADME, organism-based; conditions: in vivo, 0.5 h; procedure, shortened: as §1
[13] = tested on: Rattus norvegicus; experiment: Radioactivity was determined in thyroid of female fischer 344 rats by intravenous administration after 30 minutes; format: ADME, organism-based, Thyroid gland; conditions: in vivo, 0.5 h; procedure, shortened: as §1
[14] = tested on: Rattus norvegicus; experiment: Radioactivity was determined in blood tissues of female fischer 344 rats by intravenous administration after 1 hour; format: ADME, organism-based; conditions: in vivo; procedure, shortened: as §1
[15] = tested on: Rattus norvegicus; experiment: Radioactivity was determined in blood tissues of female fischer 344 rats by intravenous administration after 30 minutes; format: ADME, organism-based; conditions: in vivo, 0.5 h; procedure, shortened: as §1
[16] = tested on: Rattus norvegicus; experiment: Radioactivity was determined in heart tissues of female fischer 344 rats by intravenous administration after 2 hours; format: ADME, organism-based; conditions: in vivo; procedure, shortened: as §1
[17] = tested on: Rattus norvegicus; experiment: Radioactivity was determined in heart tissues of female fischer 344 rats by intravenous administration after 5 minutes; format: ADME, organism-based; conditions: in vivo; procedure, shortened: as §1
[18] = tested on: Rattus norvegicus; experiment: Radioactivity was determined in heart tissues of female fischer 344 rats by intravenous administration after 30 minutes; format: ADME, organism-based; conditions: in vivo, 0.5 h; procedure, shortened: as §1
[19] = tested on: Rattus norvegicus; experiment: Radioactivity was determined in blood tissues of female fischer 344 rats by intravenous administration after 5 minutes; format: ADME, organism-based; conditions: in vivo; procedure, shortened: as §1
[20] = tested on: Rattus norvegicus; experiment: Radioactivity was determined in lung tissues of female fischer 344 rats by intravenous administration after 2 hours; format: ADME, organism-based; conditions: in vivo; procedure, shortened: as §1
[21] = tested on: Rattus norvegicus; experiment: Radioactivity was determined in thyroid of female fischer 344 rats by intravenous administration after 1 hour; format: ADME, organism-based, Thyroid gland; conditions: in vivo; procedure, shortened: as §1
[22] = tested on: Rattus norvegicus; experiment: Radioactivity was determined in liver tissues of female fischer 344 rats by intravenous administration after 30 minutes; format: ADME, organism-based; conditions: in vivo, 0.5 h; procedure, shortened: as §1
[23] = tested on: Rattus norvegicus; experiment: Radioactivity was determined in blood tissues of female fischer 344 rats by intravenous administration after 1 day; format: ADME, organism-based; conditions: in vivo, 24 h; procedure, shortened: as §1
[24] = tested on: Rattus norvegicus; experiment: Radioactivity was determined in liver tissues of female fischer 344 rats by intravenous administration after 1 day; format: ADME, organism-based; conditions: in vivo, 24 h; procedure, shortened: as §1
[25] = tested on: Rattus norvegicus; experiment: Radioactivity was determined in lung tissues of female fischer 344 rats by intravenous administration after 1 day; format: ADME, organism-based; conditions: in vivo, 24 h; procedure, shortened: as §1
[26] = tested on: Rattus norvegicus; experiment: Radioactivity was determined in heart tissues of female fischer 344 rats by intravenous administration after 1 day; format: ADME, organism-based; conditions: in vivo, 24 h; procedure, shortened: as §1

Work on O=C(O)CCC[Te]CCCCCCCCCCC/C=C/Br (stereo in doubt; form 1) yielded a Dose/g [1] of 1.26%, a Dose/g [2] of 5.47% and a Dose/g [3] of 1.62%. It also gave a Dose/g [4] of 7.56%, a Dose/g [5] of 1.61% and a Dose/g [6] of 3.01%. It also gave a Dose/g [7] of 5%, a Dose/g [8] of 0.46% and a Dose/g [9] of 1.49%. For the same molecule, the Dose/g [10] was 7.33%, the Dose/g [11] was 9.52% and the Dose/g [12] was 1.53%. It also gave a Dose/g [13] of 10.86%, a Dose/g [14] of 0.43% and a Dose/g [15] of 0.61%. The Dose/g [16] was 2.56%, the Dose/g [17] was 2.77% and the Dose/g [18] was 2.51%. For the same molecule, the Dose/g [19] was 0.13%, the Dose/g [20] was 1.49% and the Dose/g [21] was 9.26%. It also gave a Dose/g [22] of 6.13%.
Work on O=C(O)CCC[Te]CCCCCCCCCCC/C=C/Br (stereo in doubt; form 2) yielded a Dose/g [1] of 1.91%, a Dose/g [2] of 6.04% and a Dose/g [23] of 0.88%. The Dose/g [3] was 2.31%, the Dose/g [5] was 1.88% and the Dose/g [6] was 3.47%. The Dose/g [24] was 3.15%, the Dose/g [9] was 2.15% and the Dose/g [10] was 6.87%. The Dose/g [12] was 2.08%, the Dose/g [14] was 0.39% and the Dose/g [15] was 0.34%. The Dose/g [25] was 1.48%, the Dose/g [26] was 2.6% and the Dose/g [17] was 3.28%. For the same molecule, the Dose/g [18] was 3.79%, the Dose/g [19] was 0.18% and the Dose/g [22] was 6.79%.
O=C(O)CCC[Te]CCCCCCCCCCC/C=C/I was tested, and the Dose/g [14] was 0.19% and the Dose/g [17] was 3.99%.

Reference: ChEMBL document CHEMBL1122968, “Myocardial imaging agents: synthesis, characterization, and evaluation of (Z)- and (Z,E)-18-[82Br]bromo-5-tellura-17-octadecenoic acids” (J Med Chem, 1985)
